Laboratory results published in ChEMBL document CHEMBL1641579, “Synthesis and biological evaluation of 7-substituted-1-(3-bromophenylamino)isoquinoline-4-carbonitriles as inhibitors of myosin light chain kinase and epidermal growth factor receptor” (Bioorg Med Chem, 2011).

How the values were obtained:
[1] = molecular target: Fibroblast growth factor receptor 1 (Homo sapiens) (UniProt P11362); assay: Inhibition of FGFR1 assessed as residual activity at 10 uM
In short: (§1)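 Kinase panel screen run as a radioactive activity assay at single compound concentration. Score reported as percent activity remaining relative to DMSO controls (100%).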

[2] = molecular target: Serine/threonine-protein kinase PLK1 (Homo sapiens) (UniProt P53350); assay: Inhibition of PLK1 assessed as residual activity at 10 uM
In short: (§2)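 Panel screen by radioactive kinase assay at a single inhibitor concentration. Score is the percent activity remaining relative to DMSO controls (100%).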

[3] = molecular target: T1, Dual specificity tyrosine-phosphorylation-regulated kinase 3 (Homo sapiens) (UniProt O43781); assay: Inhibition of DYRK3 assessed as residual activity at 10 uM; in short: as §1
T1 sequence (whole entry): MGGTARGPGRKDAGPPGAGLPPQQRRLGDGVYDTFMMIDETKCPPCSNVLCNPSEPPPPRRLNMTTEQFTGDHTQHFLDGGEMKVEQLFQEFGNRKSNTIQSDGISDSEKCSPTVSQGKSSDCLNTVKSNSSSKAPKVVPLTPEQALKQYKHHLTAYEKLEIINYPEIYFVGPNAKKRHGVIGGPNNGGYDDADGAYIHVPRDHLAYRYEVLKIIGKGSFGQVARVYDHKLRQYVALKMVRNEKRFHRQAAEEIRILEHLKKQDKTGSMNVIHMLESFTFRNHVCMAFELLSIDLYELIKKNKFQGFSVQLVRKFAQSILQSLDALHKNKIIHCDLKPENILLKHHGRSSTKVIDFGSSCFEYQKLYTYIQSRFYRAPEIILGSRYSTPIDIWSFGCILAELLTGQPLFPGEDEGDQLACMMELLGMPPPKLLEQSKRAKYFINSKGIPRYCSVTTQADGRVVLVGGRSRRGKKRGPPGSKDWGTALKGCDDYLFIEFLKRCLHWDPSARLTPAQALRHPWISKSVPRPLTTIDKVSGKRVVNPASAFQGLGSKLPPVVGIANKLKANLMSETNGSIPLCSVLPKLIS

[4] = molecular target: Serine/threonine-protein kinase PAK 4 (Homo sapiens) (UniProt O96013); assay: Inhibition of PAK4 assessed as residual activity at 10 uM; in short: as §2
Chain of Serine/threonine-protein kinase PAK 4 (Homo sapiens) (O96013 whole entry, looked up): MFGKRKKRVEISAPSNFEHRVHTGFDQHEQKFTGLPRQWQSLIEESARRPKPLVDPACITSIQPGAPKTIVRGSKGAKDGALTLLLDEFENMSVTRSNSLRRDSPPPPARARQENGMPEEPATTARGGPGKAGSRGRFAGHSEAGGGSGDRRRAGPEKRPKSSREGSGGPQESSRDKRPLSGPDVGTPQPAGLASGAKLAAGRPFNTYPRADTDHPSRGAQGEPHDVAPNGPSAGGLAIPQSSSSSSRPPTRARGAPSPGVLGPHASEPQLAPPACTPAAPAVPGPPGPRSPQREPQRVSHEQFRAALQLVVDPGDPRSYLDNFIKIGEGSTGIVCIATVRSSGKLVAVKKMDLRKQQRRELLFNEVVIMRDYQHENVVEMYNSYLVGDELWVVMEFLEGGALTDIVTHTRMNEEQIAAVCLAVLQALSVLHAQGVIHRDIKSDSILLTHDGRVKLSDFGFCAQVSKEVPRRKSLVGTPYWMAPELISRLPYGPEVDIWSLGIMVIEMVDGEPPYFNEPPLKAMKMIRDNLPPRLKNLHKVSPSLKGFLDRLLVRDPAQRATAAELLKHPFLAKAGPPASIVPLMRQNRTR

[5] = molecular target: Receptor tyrosine-protein kinase erbB-4 (Homo sapiens) (UniProt Q15303); assay: Inhibition of HER4 assessed as residual activity at 10 uM; in short: as §1
Chain of Receptor tyrosine-protein kinase erbB-4 (Homo sapiens) (Q15303 whole entry): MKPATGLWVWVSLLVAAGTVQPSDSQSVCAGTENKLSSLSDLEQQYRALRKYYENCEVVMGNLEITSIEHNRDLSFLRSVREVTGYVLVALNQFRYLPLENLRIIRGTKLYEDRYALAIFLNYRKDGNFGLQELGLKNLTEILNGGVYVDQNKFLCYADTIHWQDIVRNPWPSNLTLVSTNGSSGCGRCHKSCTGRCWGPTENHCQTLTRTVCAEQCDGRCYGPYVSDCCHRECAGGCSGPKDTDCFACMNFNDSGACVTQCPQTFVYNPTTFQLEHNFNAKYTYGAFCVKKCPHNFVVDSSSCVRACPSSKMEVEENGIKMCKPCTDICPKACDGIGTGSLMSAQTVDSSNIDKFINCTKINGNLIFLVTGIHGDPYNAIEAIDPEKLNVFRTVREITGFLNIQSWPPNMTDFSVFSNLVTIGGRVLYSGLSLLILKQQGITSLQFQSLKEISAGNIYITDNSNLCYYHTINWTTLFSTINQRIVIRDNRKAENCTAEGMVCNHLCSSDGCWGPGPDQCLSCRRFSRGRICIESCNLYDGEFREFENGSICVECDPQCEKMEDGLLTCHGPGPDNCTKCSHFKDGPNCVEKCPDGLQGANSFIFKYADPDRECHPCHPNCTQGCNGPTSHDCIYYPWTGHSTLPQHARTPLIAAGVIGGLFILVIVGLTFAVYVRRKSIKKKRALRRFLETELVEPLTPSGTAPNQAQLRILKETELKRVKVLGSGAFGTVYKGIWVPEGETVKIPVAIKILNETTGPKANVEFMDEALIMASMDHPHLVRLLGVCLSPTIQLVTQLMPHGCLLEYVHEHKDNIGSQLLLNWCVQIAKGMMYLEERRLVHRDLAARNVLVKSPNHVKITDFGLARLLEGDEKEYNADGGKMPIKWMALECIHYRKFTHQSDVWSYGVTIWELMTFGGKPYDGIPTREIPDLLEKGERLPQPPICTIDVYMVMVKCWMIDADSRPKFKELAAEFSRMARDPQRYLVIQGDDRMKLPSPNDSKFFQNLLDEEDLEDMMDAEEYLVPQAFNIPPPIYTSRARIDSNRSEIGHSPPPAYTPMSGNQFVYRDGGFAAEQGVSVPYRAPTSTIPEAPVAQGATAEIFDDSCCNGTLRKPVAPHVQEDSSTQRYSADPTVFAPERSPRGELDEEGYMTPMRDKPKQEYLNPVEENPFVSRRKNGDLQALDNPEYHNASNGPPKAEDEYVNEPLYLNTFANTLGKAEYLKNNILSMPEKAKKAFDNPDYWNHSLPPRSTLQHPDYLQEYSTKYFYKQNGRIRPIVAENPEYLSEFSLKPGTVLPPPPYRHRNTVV

[6] = molecular target: Serine/threonine-protein kinase MARK2 (Homo sapiens) (UniProt Q7KZI7); assay: Inhibition of MARK2 assessed as residual activity at 10 uM; in short: as §1
[7] = molecular target: Serine/threonine-protein kinase pim-1 (Homo sapiens) (UniProt P11309); assay: Inhibition of PIM1 assessed as residual activity at 10 uM; in short: as §2
Chain of Serine/threonine-protein kinase pim-1 (Homo sapiens) (P11309 whole entry, looked up): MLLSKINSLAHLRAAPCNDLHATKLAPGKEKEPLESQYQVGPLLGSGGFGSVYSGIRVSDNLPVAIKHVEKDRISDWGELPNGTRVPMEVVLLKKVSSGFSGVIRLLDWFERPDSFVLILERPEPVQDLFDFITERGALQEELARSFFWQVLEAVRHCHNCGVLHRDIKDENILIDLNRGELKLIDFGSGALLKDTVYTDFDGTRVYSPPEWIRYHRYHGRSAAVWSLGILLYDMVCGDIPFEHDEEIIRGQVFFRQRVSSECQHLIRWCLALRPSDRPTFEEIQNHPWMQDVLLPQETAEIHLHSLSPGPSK

[8] = Inhibition of AMPK assessed as residual activity at 10 uM; in short: as §1
[9] = molecular target: Aurora kinase B (Homo sapiens) (UniProt Q96GD4); assay: Inhibition of aurora B assessed as residual activity at 10 uM; in short: as §2
Chain of Aurora kinase B (Homo sapiens) (Q96GD4 whole entry): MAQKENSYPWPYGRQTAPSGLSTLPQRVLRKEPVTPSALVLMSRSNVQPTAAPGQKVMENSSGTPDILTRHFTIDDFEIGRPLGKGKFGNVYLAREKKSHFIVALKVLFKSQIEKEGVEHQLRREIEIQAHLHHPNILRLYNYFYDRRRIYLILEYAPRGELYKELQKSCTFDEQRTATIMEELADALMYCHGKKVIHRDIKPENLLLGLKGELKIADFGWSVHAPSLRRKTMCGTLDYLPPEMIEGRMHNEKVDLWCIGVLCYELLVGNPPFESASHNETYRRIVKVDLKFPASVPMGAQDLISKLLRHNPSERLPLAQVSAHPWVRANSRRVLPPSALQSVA

[10] = molecular target: Homeodomain-interacting protein kinase 3 (Homo sapiens) (UniProt Q9H422); assay: Inhibition of HIPK3 assessed as residual activity at 10 uM; in short: as §1
Chain of Homeodomain-interacting protein kinase 3 (Homo sapiens) (Q9H422 whole entry, looked up): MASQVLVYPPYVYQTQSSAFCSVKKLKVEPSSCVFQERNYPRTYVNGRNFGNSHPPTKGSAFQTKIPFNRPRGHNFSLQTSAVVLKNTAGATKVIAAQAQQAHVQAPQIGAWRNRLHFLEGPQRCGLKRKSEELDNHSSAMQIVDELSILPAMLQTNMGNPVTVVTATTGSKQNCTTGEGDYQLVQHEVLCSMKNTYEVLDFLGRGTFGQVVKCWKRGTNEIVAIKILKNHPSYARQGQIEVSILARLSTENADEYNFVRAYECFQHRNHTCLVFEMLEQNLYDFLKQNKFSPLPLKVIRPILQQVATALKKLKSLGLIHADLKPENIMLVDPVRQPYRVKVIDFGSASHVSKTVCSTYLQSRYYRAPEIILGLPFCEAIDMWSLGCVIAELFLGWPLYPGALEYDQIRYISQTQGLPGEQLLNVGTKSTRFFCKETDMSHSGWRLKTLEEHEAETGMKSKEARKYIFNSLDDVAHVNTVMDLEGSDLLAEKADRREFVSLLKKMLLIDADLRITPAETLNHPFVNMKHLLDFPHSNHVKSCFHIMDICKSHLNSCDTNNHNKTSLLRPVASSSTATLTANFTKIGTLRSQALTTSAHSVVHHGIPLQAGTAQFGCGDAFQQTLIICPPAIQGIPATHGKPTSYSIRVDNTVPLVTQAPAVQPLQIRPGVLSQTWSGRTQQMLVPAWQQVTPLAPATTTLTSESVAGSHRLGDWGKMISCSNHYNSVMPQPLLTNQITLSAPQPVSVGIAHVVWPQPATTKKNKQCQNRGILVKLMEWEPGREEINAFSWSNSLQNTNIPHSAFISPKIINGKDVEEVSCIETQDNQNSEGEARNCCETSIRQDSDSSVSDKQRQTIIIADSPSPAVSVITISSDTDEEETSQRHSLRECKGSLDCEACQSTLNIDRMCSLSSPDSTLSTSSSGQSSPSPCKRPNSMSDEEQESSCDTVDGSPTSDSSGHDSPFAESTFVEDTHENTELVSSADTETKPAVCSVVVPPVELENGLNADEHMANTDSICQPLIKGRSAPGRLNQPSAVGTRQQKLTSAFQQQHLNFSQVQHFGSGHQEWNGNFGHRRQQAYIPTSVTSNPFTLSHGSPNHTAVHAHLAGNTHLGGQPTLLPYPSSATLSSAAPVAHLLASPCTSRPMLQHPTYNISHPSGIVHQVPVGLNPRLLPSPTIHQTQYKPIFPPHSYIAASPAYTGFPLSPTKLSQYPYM

[11] = molecular target: Mitogen-activated protein kinase 3 (Homo sapiens) (UniProt P27361); assay: Inhibition of ERK1 assessed as residual activity at 10 uM; in short: as §1
[12] = molecular target: Mitogen-activated protein kinase 11 (Homo sapiens) (UniProt Q15759); assay: Inhibition of p38beta assessed as residual activity at 10 uM; in short: as §2
Chain of Mitogen-activated protein kinase 11 (Homo sapiens) (Q15759 whole entry): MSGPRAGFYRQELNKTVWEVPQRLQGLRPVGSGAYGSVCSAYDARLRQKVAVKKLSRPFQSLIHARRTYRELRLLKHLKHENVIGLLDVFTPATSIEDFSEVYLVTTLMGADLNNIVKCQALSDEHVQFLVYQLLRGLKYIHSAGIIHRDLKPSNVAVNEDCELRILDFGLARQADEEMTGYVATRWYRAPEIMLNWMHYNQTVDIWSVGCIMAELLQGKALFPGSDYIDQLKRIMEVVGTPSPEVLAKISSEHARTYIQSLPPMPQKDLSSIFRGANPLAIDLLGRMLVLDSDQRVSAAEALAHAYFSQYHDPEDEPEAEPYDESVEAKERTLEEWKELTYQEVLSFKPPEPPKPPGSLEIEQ

[13] = molecular target: Serine/threonine-protein kinase pim-3 (Homo sapiens) (UniProt Q86V86); assay: Inhibition of PIM3 assessed as residual activity at 10 uM; in short: as §2
[14] = molecular target: Calcium/calmodulin-dependent protein kinase kinase 2 (Homo sapiens) (UniProt Q96RR4); assay: Inhibition of CAMKKbeta assessed as residual activity at 10 uM; in short: as §1
Chain of Calcium/calmodulin-dependent protein kinase kinase 2 (Homo sapiens) (Q96RR4 2-588 limits assumed): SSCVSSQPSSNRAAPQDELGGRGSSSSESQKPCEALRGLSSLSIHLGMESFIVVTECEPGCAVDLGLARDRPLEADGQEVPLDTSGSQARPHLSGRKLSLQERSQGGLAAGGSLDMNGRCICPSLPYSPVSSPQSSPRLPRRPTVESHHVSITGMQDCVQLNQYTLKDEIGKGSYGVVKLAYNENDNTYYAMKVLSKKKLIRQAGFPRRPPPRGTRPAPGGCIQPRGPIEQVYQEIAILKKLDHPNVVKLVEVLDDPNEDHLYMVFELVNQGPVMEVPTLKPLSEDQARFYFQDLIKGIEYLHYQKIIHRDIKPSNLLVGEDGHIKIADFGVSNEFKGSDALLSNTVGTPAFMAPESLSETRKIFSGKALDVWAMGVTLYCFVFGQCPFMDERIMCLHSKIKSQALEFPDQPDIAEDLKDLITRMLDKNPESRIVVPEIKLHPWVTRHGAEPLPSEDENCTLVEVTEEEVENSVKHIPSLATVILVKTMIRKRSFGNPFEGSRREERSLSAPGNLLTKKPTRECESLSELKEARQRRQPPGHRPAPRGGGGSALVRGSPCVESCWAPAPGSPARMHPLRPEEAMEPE

[15] = molecular target: Serine/threonine-protein kinase 26 (Homo sapiens) (UniProt Q9P289); assay: Inhibition of MST4 assessed as residual activity at 10 uM; in short: as §2
[16] = molecular target: T2, Ephrin type-B receptor 3 (Homo sapiens) (UniProt P54753); assay: Inhibition of EPHB3 assessed as residual activity at 10 uM; in short: as §1
T2 sequence (whole entry): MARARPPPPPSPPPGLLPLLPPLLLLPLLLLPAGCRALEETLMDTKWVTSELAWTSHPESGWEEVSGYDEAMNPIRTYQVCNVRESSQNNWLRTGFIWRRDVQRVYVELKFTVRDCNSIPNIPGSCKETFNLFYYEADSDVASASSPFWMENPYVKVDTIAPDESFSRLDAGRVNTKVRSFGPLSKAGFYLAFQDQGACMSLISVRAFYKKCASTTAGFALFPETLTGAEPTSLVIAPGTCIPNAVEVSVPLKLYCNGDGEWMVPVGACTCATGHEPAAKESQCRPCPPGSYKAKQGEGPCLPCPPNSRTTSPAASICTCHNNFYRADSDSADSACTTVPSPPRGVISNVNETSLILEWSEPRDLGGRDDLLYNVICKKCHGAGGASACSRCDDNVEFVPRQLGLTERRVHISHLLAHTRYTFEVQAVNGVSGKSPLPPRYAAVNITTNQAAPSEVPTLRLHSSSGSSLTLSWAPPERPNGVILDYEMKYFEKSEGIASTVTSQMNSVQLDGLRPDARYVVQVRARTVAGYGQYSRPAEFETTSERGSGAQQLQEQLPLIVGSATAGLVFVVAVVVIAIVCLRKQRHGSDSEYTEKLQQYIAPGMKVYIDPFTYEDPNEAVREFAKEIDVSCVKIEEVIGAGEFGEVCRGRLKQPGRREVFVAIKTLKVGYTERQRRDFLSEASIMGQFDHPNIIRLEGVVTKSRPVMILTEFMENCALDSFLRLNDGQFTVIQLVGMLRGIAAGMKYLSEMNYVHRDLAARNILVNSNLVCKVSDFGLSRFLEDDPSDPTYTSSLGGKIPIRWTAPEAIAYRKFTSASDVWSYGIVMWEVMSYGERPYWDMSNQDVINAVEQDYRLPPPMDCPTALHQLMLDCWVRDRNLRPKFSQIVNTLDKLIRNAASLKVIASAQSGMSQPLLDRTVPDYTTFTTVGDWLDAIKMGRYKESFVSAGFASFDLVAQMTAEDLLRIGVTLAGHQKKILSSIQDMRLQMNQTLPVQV

Structure (SMILES) | Activity [1] | Activity [2] | Activity [3] | Activity [4] | Activity [5] | Activity [6] | Activity [7] | Activity [8] | Activity [9] | Activity [10] | Activity [11] | Activity [12] | Activity [13] | Activity [14] | Activity [15] | Activity [16]
CN(C)C/C=C/C(=O)Nc1ccc2c(C#N)cnc(Nc3cccc(Br)c3)c2c1 | 51% | 84% | 75% | 82% | 21% | 90% | 73% | 86% | 33% | 91% | 83% | 95% | 59% | 91% | 81% | 95%
CN1CCN(CCC(=O)Nc2ccc3c(C#N)cnc(Nc4cccc(Br)c4)c3c2)CC1 | 100% | 86% | 81% | 86% | 57% | 100% | 73% | 77% | 42% | 87% | 85% | 100% | 68% | 87% | 92% | 90%
CN(C)CCCC(=O)Nc1ccc2c(C#N)cnc(Nc3cccc(Br)c3)c2c1 | 99% | 69% | 73% | 94% | 69% | 100% | 68% | 79% | 41% | 93% | 93% | 100% | 46% | 92% | 99% | 100%
